Columns and labels:
Format in all cases: cell-based, Plasmodium falciparum
[1] = test system: P. falciparum 7G8^7G8+F145I parasite line; assay: [3H]-drug accumulation assay in cultured parasites; settings: 60 min, trophozoites
Procedure, shortened: (§1)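 Sorbitol-synchronized early trophozoites (24–26 h) were magnet-purified and resuspended in bicarbonate-free RPMI 1640 (25 mM HEPES, 10 mM glucose, 0.2 mM hypoxanthine, pH 7.4), counted by hemocytometer. They were mixed with an equal volume of radiolabelled drug (10 nM [3H]-CQ before mixing) for 1 h at 37°C, spun through dibutyl phthalate, then scintillation counted. CAR was internal/external drug, corrected for uninfected erythrocytes, per 10^6 cells at 75 fl; 4–6 assays in duplicate.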

[2] = test system: P. falciparum Dd2^Dd2 parasite line; assay: [3H]-drug accumulation assay in cultured parasites; settings: 60 min, trophozoites
Procedure, shortened: as §1

[3] = test system: P. falciparum WT (3D7) parasite line; assay: Parasite drug susceptibility assay; settings: Plasmodium falciparum, 3D7, 72 h
Procedure, shortened: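 Asynchronous asexual blood-stage parasites were seeded at 0.3% parasitemia and 1% hematocrit into 2-fold, 10-point test compound dilutions. Incubation was 72 h at 37°C under 5% O2/5% CO2/90% N2. Final parasitemia was read by flow cytometry. IC50 came from nonlinear regression, 4 independent assays in duplicate, with two-tailed Mann-Whitney U tests.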

[4] = test system: P. falciparum 7G8^7G8+F145I parasite line; assay: Piperaquine survival assay; settings: vs no-drug control
[5] = test system: P. falciparum WT (3D7) parasite line; assay: Piperaquine survival assay; settings: vs no-drug control
[6] = test system: P. falciparum Dd2^Dd2 parasite line; assay: Piperaquine survival assay; settings: vs no-drug control
[7] = test system: P. falciparum 7G8^7G8 parasite line; assay: Piperaquine survival assay; settings: vs no-drug control
[8] = test system: P. falciparum ring-stage parasites; assay: Piperaquine survival assay, summary in text
[9] = test system: P. falciparum 7G8^7G8+C350R parasite line; assay: Piperaquine survival assay; settings: vs no-drug control

## CCN(CC)CCCC(C)Nc1ccnc2cc(Cl)ccc12 (stereo not drawn) [CQ, chloroquine]
[1]; 5 nM [3H]-CQ
  [3H]-CQ CAR (cellular accumulation ratio): 388.4 ± 38.9
[2]; 5 nM [3H]-CQ
  [3H]-CQ CAR (cellular accumulation ratio): 26.3 ± 2.9
[3]
  IC50: 12.2 ± 0.5 nM

## Clc1ccc2c(N3CCN(CCCN4CCN(c5ccnc6cc(Cl)ccc56)CC4)CC3)ccnc2c1 [PPQ, piperaquine]
[4]; 3.125 nM PPQ 48 h
  PSA 3.125 nM, percent survival: 95.7 ± 3.1%
[4]; 6.25 nM PPQ 48 h
  PSA 6.25 nM, percent survival: 83.4 ± 4.5%
[4]; 12.5 nM PPQ 48 h
  PSA 12.5 nM, percent survival: 62.3 ± 4.1%
[4]; 25 nM PPQ 48 h
  PSA 25 nM, percent survival: 44.5 ± 2.4%
[4]; 50 nM PPQ 48 h
  PSA 50 nM, percent survival: 8.5 ± 1.2%
[4]; 200 nM PPQ 48 h
  PSA 200 nM, percent survival: 8.6 ± 2.4%
[4]; 400 nM PPQ 48 h
  PSA 400 nM, percent survival: 12.7 ± 2.5%
[4]; 800 nM PPQ 48 h
  PSA 800 nM, percent survival: 13.1 ± 3.9%
[4]; 1600 nM PPQ 48 h
  PSA 1600 nM, percent survival: 14.7 ± 4.2%
[5]; 3.125 nM PPQ 48 h
  PSA 3.125 nM, percent survival: 81.2 ± 19.6%
[5]; 6.25 nM PPQ 48 h
  PSA 6.25 nM, percent survival: 12.1 ± 6.8%
[5]; 12.5 nM PPQ 48 h
  PSA 12.5 nM, percent survival: 7.2 ± 1.5%
[5]; 25 nM PPQ 48 h
  PSA 25 nM, percent survival: 11.0 ± 1.7%
[5]; 50 nM PPQ 48 h
  PSA 50 nM, percent survival: 4.9 ± 1.1%
[5]; 100 nM PPQ 48 h
  PSA 100 nM, percent survival: 1.3 ± 0.35%
[5]; 200 nM PPQ 48 h
  PSA 200 nM, percent survival: 1.2 ± 0.54%
[5]; 400 nM PPQ 48 h
  PSA 400 nM, percent survival: 0.61 ± 0.19%
[5]; 800 nM PPQ 48 h
  PSA 800 nM, percent survival: 0.62 ± 0.16%
[5]; 1600 nM PPQ 48 h
  PSA 1600 nM, percent survival: 0.51 ± 0.17%
[6]; 3.125 nM PPQ 48 h
  PSA 3.125 nM, percent survival: 95.9 ± 2.1%
[6]; 6.25 nM PPQ 48 h
  PSA 6.25 nM, percent survival: 83.6 ± 6.1%
[6]; 12.5 nM PPQ 48 h
  PSA 12.5 nM, percent survival: 67.7 ± 11.9%
[6]; 25 nM PPQ 48 h
  PSA 25 nM, percent survival: 35.3 ± 12.2%
[6]; 50 nM PPQ 48 h
  PSA 50 nM, percent survival: 7.6 ± 3.3%
[6]; 100 nM PPQ 48 h
  PSA 100 nM, percent survival: 1.7 ± 0.2%
[6]; 200 nM PPQ 48 h
  PSA 200 nM, percent survival: 1.1 ± 0.10%
[6]; 400 nM PPQ 48 h
  PSA 400 nM, percent survival: 1.1 ± 0.24%
[6]; 800 nM PPQ 48 h
  PSA 800 nM, percent survival: 0.89 ± 0.16%
[6]; 1600 nM PPQ 48 h
  PSA 1600 nM, percent survival: 0.87 ± 0.10%
[1]; 20 nM [3H]-PPQ
  [3H]-PPQ CAR (cellular accumulation ratio): 1125.6 ± 59.6
[7]; 3.125 nM PPQ 48 h
  PSA 3.125 nM, percent survival: 93.8 ± 3.5%
[7]; 6.25 nM PPQ 48 h
  PSA 6.25 nM, percent survival: 87.1 ± 3.5%
[7]; 12.5 nM PPQ 48 h
  PSA 12.5 nM, percent survival: 76.7 ± 5.1%
[7]; 25 nM PPQ 48 h
  PSA 25 nM, percent survival: 48.3 ± 5.5%
[7]; 50 nM PPQ 48 h
  PSA 50 nM, percent survival: 4.9 ± 1.3%
[7]; 100 nM PPQ 48 h
  PSA 100 nM, percent survival: 1.6 ± 0.3%
[7]; 200 nM PPQ 48 h
  PSA 200 nM, percent survival: 1.4 ± 0.2%
[7]; 400 nM PPQ 48 h
  PSA 400 nM, percent survival: 0.66 ± 0.20%
[7]; 800 nM PPQ 48 h
  PSA 800 nM, percent survival: 0.56 ± 0.17%
[7]; 1600 nM PPQ 48 h
  PSA 1600 nM, percent survival: 0.54 ± 0.20%
[8]; PPQ-S parasites, concentrations of 200 nM or more
  survival in PPQ survival assay: ≤ 1%
[8]; standard assay concentration of 200 nM PPQ, 48 h, edited 7G8+F145I and 7G8+C350R lines (Fig. 3l)
  survival in PPQ survival assay: 9–10%
[2]; 20 nM [3H]-PPQ
  [3H]-PPQ CAR (cellular accumulation ratio): 1861.3 ± 91.8
[3]
  IC50: 16.2 ± 1.3 nM
[9]; 3.125 nM PPQ 48 h
  PSA 3.125 nM, percent survival: 96.6 ± 2.4%
[9]; 6.25 nM PPQ 48 h
  PSA 6.25 nM, percent survival: 90.7 ± 5.1%
[9]; 12.5 nM PPQ 48 h
  PSA 12.5 nM, percent survival: 79.8 ± 5.5%
[9]; 25 nM PPQ 48 h
  PSA 25 nM, percent survival: 62.1 ± 9.6%
[9]; 50 nM PPQ 48 h
  PSA 50 nM, percent survival: 31.8 ± 9.3%
[9]; 100 nM PPQ 48 h
  PSA 100 nM, percent survival: 7.7 ± 2.5%
[9]; 200 nM PPQ 48 h
  PSA 200 nM, percent survival: 9.5 ± 1.2%
[9]; 400 nM PPQ 48 h
  PSA 400 nM, percent survival: 10.5 ± 1.1%
[9]; 800 nM PPQ 48 h
  PSA 800 nM, percent survival: 6.6 ± 0.46%
[9]; 1600 nM PPQ 48 h
  PSA 1600 nM, percent survival: 5.9 ± 0.9%
